Published values collected from several papers.
Lines come from different studies, so protocols differ.
CDK4 with cyclin D1: Cyclin-dependent kinase 4, with cyclin D1 (CDK4, Homo sapiens, UniProt P11802)
CDK4 with cyclin D3: Cyclin-dependent kinase 4, with cyclin D3 (CDK4, Homo sapiens, UniProt P11802)
AMY2: Pancreatic alpha-amylase (AMY2, Sus scrofa, UniProt P00690)
CHRM2: Muscarinic acetylcholine receptor M2 (CHRM2, Homo sapiens, UniProt P08172)

| Structure (SMILES) | target | read-out | mode | method | pH | notes | IC50 [µM] |
| --- | --- | --- | --- | --- | --- | --- | --- |
| Cc1cc(O)c(-c2ccc([C@@H](C)CN(C)C)cc2)c2c1[nH]c(=O)c1sccc12 | CDK4 with cyclin D1 | enzyme activity | inhibitor |  |  |  | > 1 |
| CNS(=O)(=O)c1ccc(Nc2ncc(C(F)(F)F)c(N3CCCC(C)(O)C3)n2)c(C)c1 (stereo not shown) | CDK4 with cyclin D3 | enzyme activity | inhibitor | radiometric |  |  | 0.71 |
| O=c1c(O)c(-c2ccc(O)cc2)oc2c(Br)c(O)c(Br)c(O)c12 | AMY2 | enzyme activity | inhibitor |  |  |  | 3.71 |
| O=C(/C=C/c1ccc(O)c(O)c1)O[C@H](Cc1ccc(O)c(O)c1)C(=O)O | Pancreatic triacylglycerol lipase (PNLIP, Sus scrofa, UniProt P00591) | enzyme activity | inhibitor | absorbance | pH 8 |  | 137 |
| CC(C)(C)NS(=O)(=O)c1cccc(C(=O)N2CC3(CCC4(CC4)CC3)c3cc(NS(C)(=O)=O)ccc32)c1 | Kinesin-like protein KIF18B (Homo sapiens, UniProt Q86Y91) | ATPase activity | inhibitor |  |  |  | > 100 |
| O=C(CCNC(=O)CNC(=O)CC(c1ccccc1)(c1ccccc1)c1ccccc1)NCC1CCN(Cc2ccc(F)cc2)CC1 | CHRM2 | ligand displacement |  | radioligand |  | cell membranes | 6.4 |
| CN(C)C(=O)c1cc2cnc(Nc3ccc(-c4cccc5c(=O)cc(N6CCOCC6)oc45)c(F)c3)nc2n1C1CCCC1 | CDK4 with cyclin D1 | enzyme activity | inhibitor | radiometric |  |  | 0.116 |
| O=c1cc(-c2ccc(O)c(O)c2)oc2c(Br)c(O)c(Br)c(O)c12 | AMY2 | enzyme activity | inhibitor |  |  |  | 0.99 |
| CNS(=O)(=O)c1ccc(Nc2ncc(C(F)(F)F)c([C@H]3CC[C@](C)(O)CC3)n2)c(C)c1 | CDK4 with cyclin D3 | enzyme activity | inhibitor | radiometric |  |  | 0.247 |
| O=C(CCNC(=O)CNC(=O)CC(c1ccccc1)(c1ccccc1)c1ccccc1)NC[C@H]1CCCN(Cc2ccc(F)cc2)C1 | CHRM2 | ligand displacement |  | radioligand |  | cell membranes | 13.7 |
| COc1ccc(-c2oc3cc(Nc4ncc5cc(C(=O)N(C)C)n(C6CCCC6)c5n4)ccc3c(=O)c2F)cc1 | CDK4 with cyclin D1 | enzyme activity | inhibitor | radiometric |  |  | 1.07 |
| C[C@H]1CN(C(=O)CC#N)[C@]12CCN(c1ncnc3[nH]ccc13)C2 | Organic anion transporter 3 (SLC22A8, Homo sapiens, UniProt Q8TCC7) | transporter uptake | inhibitor |  |  |  | 6.38 |
| CN(C)C(=O)c1cc2cnc(Nc3ccc(-c4cccc5c(=O)cc(N6CCOCC6)oc45)cn3)nc2n1C1CCCC1 | CDK4 with cyclin D1 | enzyme activity | inhibitor | radiometric |  |  | 0.46 |
| O=c1c(O)c(-c2ccc(O)c(O)c2)oc2c(Br)c(O)c(Br)c(O)c12 | AMY2 | enzyme activity | inhibitor |  |  |  | 19.9 |
| Cc1cc(S(=O)(=O)NCCO[C@H]2CC[C@H](CN3CCC(c4ccn5c(N6CCC(=O)NC6=O)cnc5c4)CC3)CC2)ccc1Nc1ncc2cc(Cl)c(=O)n(C3CCCC3)c2n1 | CDK4 with cyclin D3 | enzyme activity | inhibitor | radiometric |  |  | 0.026 |
| CN(C)C(=O)c1cc2cnc(Nc3ccc(-c4cccc5c(=O)cc(N6CCNCC6)oc45)cc3)nc2n1C1CCCC1 | CDK4 with cyclin D1 | enzyme activity | inhibitor | radiometric |  |  | 0.29 |
| N=C(N)c1ccc(OCCCCCOc2ccc(C(=N)N)cc2)cc1 | Chymotrypsinogen A (Bos taurus, UniProt P00766) | enzyme activity | inhibitor | absorbance |  |  | > 1750 |
| CN(C)C(=O)c1cc2cnc(Nc3ccc4c(=O)cc(N5CCOCC5)oc4c3)nc2n1C1CCCC1 | CDK4 with cyclin D1 | enzyme activity | inhibitor | radiometric |  |  | 0.0042 |
| CN1CCC(CNc2ccc3ncc(-c4cccc(OC(F)(F)F)c4)n3n2)CC1 | CHRM2 | cAMP | antagonist |  |  |  | 5.14 |
